As usually defined, the pIC50 is −log10 of the IC50, conventionally taken in molar units. A higher pIC50 goes with a low IC50.

Among the data in ChEMBL document CHEMBL1153534, “Design and synthesis of androgen receptor antagonists with bulky side chains for overcoming antiandrogen resistance” (J Med Chem, 2009) are Activity and IC50 values, retold here.

The test system of experiment [1] is PC-3. The experiment in a line: Antiandrogenic activity in human PC3 cells expressing androgen receptor H874Y mutant assessed as inhibition of DHT-induced ARE-dependent transactivation at 1 uM after 24 hrs by luciferase reporter gene assay. In kind it is cell-based. The method in brief: (§1)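 PC-3 cells, which lack endogenous AR, transiently transfected with plasmids expressing human AR (WT, T877A, W741C or H874Y) plus an ARE-driven MMTV-luc reporter. Cells were treated with or without 0.1 nM DHT. Firefly luciferase was standardized to a Renilla control and normalized to the 0.1 nM DHT signal. Mean ± sd.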
(In general: In a reporter assay the amount or activity of a reporter protein is the signal.)

The test system of experiment [2] is Androgen receptor (Homo sapiens), P10275 [T878A]. In words: Activity in human PC3 cells expressing androgen receptor T877A mutant assessed as ARE-dependent transactivation at 0.1 uM after 24 hrs by luciferase reporter gene assay in absence of DHT. To be noted: PC-3. In kind it is cell-based. The method in brief:
as §1

The test system of experiment [3] is PC-3. The experiment in a line: Activity in human PC3 cells expressing androgen receptor H874Y mutant assessed as ARE-dependent transactivation at 1 uM after 24 hrs by luciferase reporter gene assay in absence of DHT. In kind it is cell-based. The method in brief:
as §1

Experiment [4] addresses T1, Progesterone receptor (Homo sapiens) (UniProt P06401).
T1 sequence (whole entry): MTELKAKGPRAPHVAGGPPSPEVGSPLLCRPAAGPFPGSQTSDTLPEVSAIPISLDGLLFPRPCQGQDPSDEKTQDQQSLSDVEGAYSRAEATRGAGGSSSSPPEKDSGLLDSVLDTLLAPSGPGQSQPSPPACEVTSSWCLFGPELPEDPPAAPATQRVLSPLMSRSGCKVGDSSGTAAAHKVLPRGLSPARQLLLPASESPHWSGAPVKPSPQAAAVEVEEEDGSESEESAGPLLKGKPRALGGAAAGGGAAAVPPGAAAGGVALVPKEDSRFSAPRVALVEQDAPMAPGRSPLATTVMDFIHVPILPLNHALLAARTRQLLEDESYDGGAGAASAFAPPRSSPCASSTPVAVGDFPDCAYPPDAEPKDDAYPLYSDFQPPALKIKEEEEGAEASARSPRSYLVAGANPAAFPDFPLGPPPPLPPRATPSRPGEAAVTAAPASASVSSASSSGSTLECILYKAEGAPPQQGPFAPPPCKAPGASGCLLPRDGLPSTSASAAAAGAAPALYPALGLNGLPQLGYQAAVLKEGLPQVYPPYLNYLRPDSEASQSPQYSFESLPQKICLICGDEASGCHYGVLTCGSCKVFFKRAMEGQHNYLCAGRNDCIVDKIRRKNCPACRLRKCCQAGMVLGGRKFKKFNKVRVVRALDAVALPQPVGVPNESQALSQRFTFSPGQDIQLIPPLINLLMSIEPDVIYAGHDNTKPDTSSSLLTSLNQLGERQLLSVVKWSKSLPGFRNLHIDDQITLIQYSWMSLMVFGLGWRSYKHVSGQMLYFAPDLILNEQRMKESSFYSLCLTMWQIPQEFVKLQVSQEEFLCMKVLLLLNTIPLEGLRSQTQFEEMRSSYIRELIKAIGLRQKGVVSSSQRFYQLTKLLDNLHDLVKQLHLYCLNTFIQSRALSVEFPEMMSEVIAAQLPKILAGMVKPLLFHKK
The experiment in a line: Agonist activity at human PR B-form expressed in human PC3 cells assessed as receptor transactivation at 0.1 uM after 24 hrs by luciferase reporter gene assay. In kind it is functional, cell-based. As to conditions: PC-3. The method, boiled down: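 PC-3 cells carrying a luciferase reporter for transactivation by the human PR B form. Antagonist mode used 10 nM R5020 as the agonist. Agonist mode ran in the absence of R5020. Luciferase read-out.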

The subject of experiment [5] is CWR22R. In words: Cytotoxicity against human 22Rv1 cells after 72 hrs by MTT assay. In kind it is functional, cell-based. As to conditions: 22Rv1, 72 h. On the technique in general: Formazan colour is commonly taken as a measure of viable cells.
Experiment [6] concerns PC-3. The experiment in a line: Suppression of DHT-stimulated growth of human PC3 cells after 72 hrs with increasing concentration of DHT. It counts as functional, cell-based.
Experiment [7] concerns T2, Androgen receptor (Homo sapiens), P10275 [W742C].
T2 sequence (whole entry): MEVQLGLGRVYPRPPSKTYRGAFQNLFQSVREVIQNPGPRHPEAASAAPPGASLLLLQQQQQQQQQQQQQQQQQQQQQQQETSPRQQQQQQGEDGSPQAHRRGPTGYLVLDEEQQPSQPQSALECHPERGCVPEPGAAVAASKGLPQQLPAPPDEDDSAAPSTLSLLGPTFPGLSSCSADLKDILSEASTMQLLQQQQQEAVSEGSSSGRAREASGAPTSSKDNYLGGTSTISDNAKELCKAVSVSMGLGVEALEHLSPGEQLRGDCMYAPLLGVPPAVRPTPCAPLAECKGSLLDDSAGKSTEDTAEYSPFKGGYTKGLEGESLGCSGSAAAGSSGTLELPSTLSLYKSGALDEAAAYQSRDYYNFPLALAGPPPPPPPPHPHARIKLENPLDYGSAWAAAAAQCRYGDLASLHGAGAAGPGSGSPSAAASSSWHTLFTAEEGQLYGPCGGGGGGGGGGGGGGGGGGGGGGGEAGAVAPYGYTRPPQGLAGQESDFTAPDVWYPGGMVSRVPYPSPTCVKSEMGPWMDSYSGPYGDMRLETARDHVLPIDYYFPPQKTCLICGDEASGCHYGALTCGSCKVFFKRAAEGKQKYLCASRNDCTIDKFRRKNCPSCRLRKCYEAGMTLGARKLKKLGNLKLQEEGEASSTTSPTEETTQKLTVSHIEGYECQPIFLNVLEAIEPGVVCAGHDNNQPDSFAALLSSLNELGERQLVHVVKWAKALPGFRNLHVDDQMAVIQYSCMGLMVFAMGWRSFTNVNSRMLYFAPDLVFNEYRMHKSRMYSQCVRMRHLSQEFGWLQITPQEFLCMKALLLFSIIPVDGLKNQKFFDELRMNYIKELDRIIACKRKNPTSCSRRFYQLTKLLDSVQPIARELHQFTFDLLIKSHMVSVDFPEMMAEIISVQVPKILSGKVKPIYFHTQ
The experiment in a line: Activity in human PC3 cells expressing androgen receptor W741C mutant assessed as ARE-dependent transactivation at 0.1 uM after 24 hrs by luciferase reporter gene assay in absence of DHT. It counts as cell-based. To be noted: PC-3. The method, boiled down: as §1

Experiment [8] has as its system LNCaP. The experiment in a line: Suppression of DHT-stimulated growth of human LNCAP cells after 72 hrs with increasing concentration of DHT. It counts as functional, cell-based.

pIC50: −log10 of the molar value. Activity calls are given as the source filed them. The calls are words filed in the database; no cut-off is given here.

Chain of Androgen receptor (Homo sapiens), P10275 [T878A] (P10275 whole entry T878A): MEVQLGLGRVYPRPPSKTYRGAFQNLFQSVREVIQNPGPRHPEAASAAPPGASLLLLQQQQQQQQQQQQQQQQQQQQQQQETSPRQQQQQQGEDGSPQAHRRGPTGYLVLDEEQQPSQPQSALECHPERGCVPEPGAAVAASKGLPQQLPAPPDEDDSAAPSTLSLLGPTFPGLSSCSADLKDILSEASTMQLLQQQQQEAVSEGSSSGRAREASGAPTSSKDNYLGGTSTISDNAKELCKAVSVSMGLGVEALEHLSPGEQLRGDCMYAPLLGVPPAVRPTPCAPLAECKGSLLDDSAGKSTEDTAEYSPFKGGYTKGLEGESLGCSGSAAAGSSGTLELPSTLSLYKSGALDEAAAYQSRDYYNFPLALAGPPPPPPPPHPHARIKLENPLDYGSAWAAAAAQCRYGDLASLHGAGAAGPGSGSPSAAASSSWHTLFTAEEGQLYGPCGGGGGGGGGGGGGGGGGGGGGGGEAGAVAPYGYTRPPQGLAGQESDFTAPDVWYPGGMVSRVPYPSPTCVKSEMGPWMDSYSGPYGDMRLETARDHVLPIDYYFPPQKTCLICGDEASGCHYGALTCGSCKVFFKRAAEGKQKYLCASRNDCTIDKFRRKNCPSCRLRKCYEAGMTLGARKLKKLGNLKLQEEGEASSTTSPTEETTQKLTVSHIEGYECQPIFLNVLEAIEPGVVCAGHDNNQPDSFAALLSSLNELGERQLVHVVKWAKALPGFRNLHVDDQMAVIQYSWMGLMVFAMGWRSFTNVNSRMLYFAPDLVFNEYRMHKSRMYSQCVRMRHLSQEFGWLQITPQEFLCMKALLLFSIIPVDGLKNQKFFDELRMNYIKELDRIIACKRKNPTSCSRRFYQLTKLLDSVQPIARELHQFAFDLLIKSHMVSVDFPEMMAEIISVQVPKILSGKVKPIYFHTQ

Regarding `COc1cc(/C=C(\C(=O)/C=C/C2=C(C)CCCC2(C)C)C(=O)/C=C/c2ccc(O)c(OC)c2)ccc1O`, the result in experiment [1] and in experiment [6] was Active. Further, the result in experiment [2], in experiment [3], in experiment [4], in experiment [7] and in experiment [8] was inactive. Moreover, the negative-log IC50 (pIC50) in experiment [5] is 5.66.
